SR-BI DiI-HDL act – activators of SR-BI mediated DiI-HDL uptake, primary screen, ldlA[mSR-BI] CHO cells, DiI fluorescence; 320,000 compounds, 0.096% hits; 3 h; 100 = double the neutral-control signal; activation, % at 12.5 µM;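 active = mean replicate activation of at least 60% and every replicate at or above 60%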
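Test system: SR-BI-overexpressing, LDLR-lacking CHO cells; Also added: labelled HDL, 10 µg/mL; Measured by: bottom-read cell fluorescence after medium removal, ex 550/em 595 nm; Timing: 3 h uptake period with compound, 37 °C; Buffer or medium: F12, 0.5% BSA, 25 mM HEPES; Doses: single compound concentration, delivered by pin transfer.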
Statin myotox sup – suppressors of statin myotoxicity in C2C12 myotubes, primary screen, cell-based, single point, plate reader; C2C12 myotubes + simvastatin, ATP luminescence, 48 h; scaled: DMSO 0, geranylgeraniol control 100; rescue of ATP level, % at 7.49 µM; 330,000 compounds, 0.78% hits; AID 602340, 2012;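 active = mean ATP rescue above about 67%, or every replicate alone reaching that limit, limit read from the data, passing the limit was not always enough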;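 also: myotubes were challenged with 10 µM simvastatin during compound exposure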
SR-BI HDL uptake – inhibitors of SR-BI mediated HDL lipid uptake, primary screen, ldlA[mSR-BI] cells, fluorescence, single point | 320,000 compounds, 0.96% hits | AID 488896, 2010 | ldlA[mSR-BI] CHO cells, DiI-HDL uptake fluorescence, 3 h | inhibition, % at 12.5 µM;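 active = mean replicate inhibition of at least 70% and a set share of replicates each scoring 70 or more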
Target sequence (Q61009 whole entry, looked up): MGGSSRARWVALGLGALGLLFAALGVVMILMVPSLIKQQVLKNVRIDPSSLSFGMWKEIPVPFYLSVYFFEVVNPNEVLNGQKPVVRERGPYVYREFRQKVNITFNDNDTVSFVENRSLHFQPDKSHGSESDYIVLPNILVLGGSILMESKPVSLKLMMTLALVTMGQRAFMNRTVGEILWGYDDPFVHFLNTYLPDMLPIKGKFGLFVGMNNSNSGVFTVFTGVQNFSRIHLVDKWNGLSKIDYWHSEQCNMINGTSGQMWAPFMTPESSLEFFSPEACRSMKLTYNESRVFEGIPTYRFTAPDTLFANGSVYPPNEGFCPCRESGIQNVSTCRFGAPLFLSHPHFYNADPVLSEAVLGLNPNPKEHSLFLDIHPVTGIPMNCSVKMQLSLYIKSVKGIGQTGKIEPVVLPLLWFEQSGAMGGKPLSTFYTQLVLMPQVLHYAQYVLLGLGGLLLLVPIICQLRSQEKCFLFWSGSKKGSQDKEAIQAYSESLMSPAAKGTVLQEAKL
Vif inh – HIV Vif self-association inhibitors, primary screen, imaging, HEK293T, single point; HEK293T cells, Vif self-association by quenched fluorescence, 24 h; 340,000 compounds, 0.35% hits; inhibition, % at 7.49 µM; AID 602346, 2012; in the data active = inhibition above about 50%, passing the limit was not always enough
Of the large screens only hits and unclear results are named; the others gave an inactive call. Sampled rows, rich in hits. Any-hit rate of the full collection: about 1.7%.

CO[C@@H]1CN(C)C(=O)c2ccc(NC(=O)C3CCCCC3)cc2OC[C@H](C)N(Cc2cccnc2)C[C@@H]1C	none (no result: SR-BI DiI-HDL act, SR-BI HDL uptake, Vif inh)
COc1ccc(CN2CCn3ncc(C(=O)Nc4cc(C)cc(C)c4)c3C2=O)cc1	SR-BI HDL uptake 74
O=C(CSc1nnc2ccccn12)NNC(=O)c1ccc(Cl)cc1	none (no result: SR-BI DiI-HDL act, SR-BI HDL uptake)
Cc1ccccc1CN(C)C[C@H]1OCc2cnnn2CCCC(=O)N([C@H](C)CO)C[C@H]1C	none (no result: SR-BI DiI-HDL act, SR-BI HDL uptake, Vif inh)
CN1/C(=C\C=C(C#N)C#N)C(C)(C)c2ccccc21	Vif inh 119
CCN1/C(=C/C(C)=O)Sc2ccc(OC)cc21	none (no result: Statin myotox sup)
O=C(O)c1cccc(Nc2ccnc(Nc3cccc(C(=O)O)c3)n2)c1	Vif inh 140
CC(C)C(=O)Nc1ccc2c(c1)nc(CCN1CCCCC1)n2C	none
CCCNC(=S)N1CCN(c2nc(C)nc3sc4c(c23)CCCC4)CC1	SR-BI HDL uptake 72.6
NS(=O)(=O)c1ccc(CCNC(=O)C2CCN(C(=O)Nc3ccccc3)CC2)cc1	Vif inh 55
O=C(CN1CCN(CC(=O)Nc2ccccc2F)CC1)Nc1cccc(F)c1	none
C=CCNc1nc(Nc2ccc([N+](=O)[O-])cc2)nc(N2CCCC2)n1	SR-BI HDL uptake 76 (no result: Statin myotox sup)
CCN(C[C@H]1N[C@H](CO)[C@@H]1c1ccc(-c2ccccc2)cc1)C(=O)COC	none (no result: SR-BI DiI-HDL act, SR-BI HDL uptake, Vif inh)
CC(=O)N1CC[C@@H]2[C@H]1c1cc(-c3ccccc3)ccc1N(C)[C@H]2CO	none (no result: SR-BI DiI-HDL act, SR-BI HDL uptake, Vif inh)
Cc1c(NC(=O)CSc2nnc3c4ccccc4n(CCc4ccccc4)c3n2)c(=O)n(-c2ccccc2)n1C	SR-BI HDL uptake 82 (no result: Statin myotox sup)
CCCNC(=O)Nc1ccc2c(c1)C(=O)N(C)C[C@@H](OC)[C@@H](C)CN(C(=O)C1CCOCC1)[C@H](C)CO2	none (no result: SR-BI DiI-HDL act, SR-BI HDL uptake, Vif inh)
CCCS(=O)(=O)N1CCC(C(=O)N2CCOCC2)CC1	SR-BI DiI-HDL act 68
CCNC(=O)C[C@@H]1CC[C@H]2[C@@H](COc3ccc(NC(=O)Nc4ccccc4Cl)cc3C(=O)N2C)O1	none (no result: SR-BI DiI-HDL act, SR-BI HDL uptake, Vif inh)
CC=Cc1ccc2n(c1=O)C[C@@H]1[C@@H](CO)[C@H](C(=O)NCC3CC3)[C@H]2N1Cc1ccccc1OC (mixture of isomers)	none (no result: SR-BI DiI-HDL act, SR-BI HDL uptake, Vif inh)
CCC(=O)N1C[C@@H]2[C@H](c3ccccc31)[C@H](CO)N2C(=O)CC	none (no result: SR-BI DiI-HDL act, SR-BI HDL uptake, Vif inh)
CCOC(=O)c1sc2nc(C)nc(NCc3cccnc3)c2c1C	none (no result: Statin myotox sup)
CC1=C(C(=O)NCc2ccccc2)C(c2cccs2)NC(=S)N1 (configuration not stated)	Statin myotox sup 98
NC(=O)c1nc[nH]c1C(=O)Nc1cccc(NC(=O)c2cccc(C(F)(F)F)c2)c1	none
CO[C@H]1CN(C)C(=O)c2cc(NS(=O)(=O)c3ccccc3C)ccc2OC[C@H](C)NC[C@@H]1C	none (no result: SR-BI DiI-HDL act, SR-BI HDL uptake, Vif inh)
COc1ccc2[nH]cc(C(=O)CCl)c2c1	none
COCC(COCCCNC(=O)Nc1ccc(Br)cc1)OC (configuration not stated)	Statin myotox sup 108
COc1cc(C(=O)NCCC(C)C)ccc1OCc1ccc(Cl)cc1Cl	SR-BI HDL uptake 82 (no result: Statin myotox sup)
O=C(Nc1ccc(S(=O)(=O)N2CCC(C(=O)NC3CCCCC3)CC2)cc1)c1ccco1	Statin myotox sup 179
COc1ccccc1CNC(=O)CSc1ccc(Br)cc1	none (no result: Statin myotox sup)
C=CCn1c(SCC(=O)Nc2cccc(C)c2)nnc1-c1cnccn1	none
COc1ccc(CNC(=O)c2ccc[nH]2)cc1	Vif inh 60
COc1cc(NC(=O)c2cc(C(C)C)on2)c(OC)cc1Cl	SR-BI HDL uptake 82
c1cc(CNc2ccc3c(c2)OCO3)ccn1	none
C=CCn1c(COc2ccc(Cl)cc2)nnc1SCC(=O)c1c(N)n(C)c(=O)n(C)c1=O	Statin myotox sup 101
C[C@@H]1CN([C@H](C)CO)C(=O)Cc2cc(NC(=O)C3CC3)ccc2O[C@@H]1CN(C)Cc1ccc(C(=O)O)cc1	none (no result: SR-BI DiI-HDL act, SR-BI HDL uptake, Vif inh)
CCCSC1=C(C#N)C(c2ccccc2C)CC(=O)N1 (configuration not stated)	Statin myotox sup 134
